Laboratory results: ChEMBL document CHEMBL4354819, “Discovery of Novel Small Molecule Dual Inhibitors Targeting Toll-Like Receptors 7 and 8” (J Med Chem, 2019)
Activity calls are given as the source filed them. No cut-off for these calls is given here.

How the values were obtained:
[1] = tested on: THP-1; assay: Inhibition of IFN mediated immune response in human THP1 cells assessed as inhibition of 3p-hpRNA-induced RIG1 signalling pathway at 0.5 to 5 uM incubated for 16 hrs by luciferase assay; format: functional, cell-based
How it was run: (§1)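 THP1-Dual monocytes carrying Lucia luciferase and SEAP reporters were stimulated with 3p-hpRNA (RIG-I agonist) or Y-form dsDNA G3-YSD (cGAS agonist), with or without compound. Secreted Lucia luciferase luminescence was measured as the type I IFN read-out. Mean ± s.d., n = 3 independent experiments.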

[2] = tested on: THP-1; assay: Cytotoxicity against human THP1 cells transfected with human TLR7/8 assessed as reduction in cell viability at 0.5 to 20 uM incubated for 16 hrs by WST-1 assay; format: cell-based; conditions: thp-1, 16 h
[3] = tested on: HEK293; assay: Cytotoxicity against human HEK293 cells transfected with human TLR7 assessed as reduction in cell viability at 0.5 to 20 uM incubated for 16 hrs by WST-1 assay; format: cell-based; conditions: hek293, 16 h
[4] = biological target: T1, Toll-like receptor 8 (Homo sapiens) (UniProt Q9NR97); assay: Inhibition of human TLR8 expressed in HEK293 cells assessed as reduction in TNFalpha production incubated for 24 hrs by ELISA; format: cell-based
T1 sequence (whole entry): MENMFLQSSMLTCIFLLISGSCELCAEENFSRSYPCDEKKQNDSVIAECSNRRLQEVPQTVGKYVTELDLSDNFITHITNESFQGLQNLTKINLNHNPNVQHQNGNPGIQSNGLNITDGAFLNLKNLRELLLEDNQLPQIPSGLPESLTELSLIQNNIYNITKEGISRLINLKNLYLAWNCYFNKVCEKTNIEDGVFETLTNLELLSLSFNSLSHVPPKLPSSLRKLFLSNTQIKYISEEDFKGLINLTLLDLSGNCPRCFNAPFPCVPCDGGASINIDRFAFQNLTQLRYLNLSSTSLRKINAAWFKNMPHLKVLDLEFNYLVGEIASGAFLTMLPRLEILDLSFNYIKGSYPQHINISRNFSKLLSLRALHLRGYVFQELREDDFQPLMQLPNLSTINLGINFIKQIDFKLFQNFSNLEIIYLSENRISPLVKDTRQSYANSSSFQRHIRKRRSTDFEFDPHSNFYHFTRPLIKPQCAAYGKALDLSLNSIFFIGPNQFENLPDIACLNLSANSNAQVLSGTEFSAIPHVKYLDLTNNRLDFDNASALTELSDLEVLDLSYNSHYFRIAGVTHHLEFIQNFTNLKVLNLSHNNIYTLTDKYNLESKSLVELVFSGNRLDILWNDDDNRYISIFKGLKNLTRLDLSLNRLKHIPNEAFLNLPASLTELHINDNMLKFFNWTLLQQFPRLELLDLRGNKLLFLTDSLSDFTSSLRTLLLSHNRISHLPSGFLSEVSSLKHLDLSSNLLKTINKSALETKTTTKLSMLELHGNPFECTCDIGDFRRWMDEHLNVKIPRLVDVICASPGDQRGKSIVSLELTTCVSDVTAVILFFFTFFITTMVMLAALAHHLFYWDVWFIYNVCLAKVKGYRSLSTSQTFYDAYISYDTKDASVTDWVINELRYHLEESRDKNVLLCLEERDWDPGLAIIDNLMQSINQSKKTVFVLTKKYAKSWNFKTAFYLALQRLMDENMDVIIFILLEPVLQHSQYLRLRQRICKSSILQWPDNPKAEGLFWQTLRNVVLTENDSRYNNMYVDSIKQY

[5] = tested on: RAW264.7; assay: Cytotoxicity against mouse RAW264.7 cells assessed as reduction in cell viability at 0.5 to 20 uM incubated for 16 hrs by WST-1 assay; format: cell-based; conditions: raw264.7, 16 h
[6] = tested on: RAW264.7; assay: Cytotoxicity against mouse RAW264.7 cells transfected with human TLR7/8 assessed as reduction in cell viability at 0.5 to 20 uM incubated for 16 hrs by WST-1 assay; format: cell-based; conditions: raw264.7, 16 h
[7] = biological target: T1, Toll-like receptor 8 (Homo sapiens); assay: Inhibition of human TLR8 expressed in HEK293 cells assessed as reduction in ssRNA-induced NFkappaB production at 5 uM incubated for 16 hrs by quanti-blue SEAP assay; format: cell-based
How it was run: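 HEK 293 hTLR8 SEAP reporter cells were stimulated with ssRNA (ssRNA-Lyo-40) and incubated with compound for 16 h. Data were normalized as (raw − untreated)/(ligand + solvent − untreated), with ligand + solvent set as 100%. Mean ± s.d., n = 3 independent experiments.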

[8] = biological target: T1, Toll-like receptor 8 (Homo sapiens); assay: Inhibition of human TLR8 expressed in HEK293 cells assessed as reduction in TNFalpha-induced NFkappaB production incubated for 16 hrs by quanti-blue SEAP assay; format: cell-based
How it was run: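 HEK 293 hTLR8 SEAP reporter cells were stimulated with recombinant hTNF-α and incubated with compound for 16 h. SEAP absorbance was read at 620 nm and compared with 50% DMSO-treated and untreated wells.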

[9] = tested on: THP-1; assay: Inhibition of IFN mediated immune response in human THP1 cells assessed as inhibition of G3-YSD-induced cGAS signalling pathway at 0.5 to 5 uM incubated for 16 hrs by luciferase assay; format: functional, cell-based; how it was run: as §1

Compound	inhibition [1]	Activity [2]	Activity [3]	inhibition [4]	Activity [5]	Activity [6]	inhibition [7]	inhibition [8]	inhibition [9]
O=C(Nc1ccc(Oc2cc(C(F)(F)F)cc(C(F)(F)F)c2)cc1)c1c(F)cccc1I	inactive	Non-Toxic	Non-Toxic	Active	Non-Toxic	Non-Toxic	inactive	Active	inactive
O=C(Nc1ccc(Oc2cncc(C(F)(F)F)c2)cc1)c1c(F)cccc1Cl	inactive	Non-Toxic	Non-Toxic	Active	Non-Toxic	Non-Toxic	inactive	Active	inactive
O=[N+]([O-])c1c(I)cccc1Oc1ccc(-c2nnco2)cc1	inactive	Non-Toxic	Non-Toxic	Active	Non-Toxic	Non-Toxic	Active	Active	inactive
